Consider 59 compounds from ChEMBL document CHEMBL2429859, “Inhibiting aberrant signal transducer and activator of transcription protein activation with tetrapodal, small molecule Src homology 2 domain binders: promising agents against multiple myeloma” (J Med Chem, 2013).

Usually pIC50 stands for −log10 of the IC50, conventionally taken in molar units.

pIC50: −log10 of the molar value. Where only a bound is given, the exact number is not on record here.

Sequence of Signal transducer and activator of transcription 3 (P40763 whole entry, the tested form may be a part): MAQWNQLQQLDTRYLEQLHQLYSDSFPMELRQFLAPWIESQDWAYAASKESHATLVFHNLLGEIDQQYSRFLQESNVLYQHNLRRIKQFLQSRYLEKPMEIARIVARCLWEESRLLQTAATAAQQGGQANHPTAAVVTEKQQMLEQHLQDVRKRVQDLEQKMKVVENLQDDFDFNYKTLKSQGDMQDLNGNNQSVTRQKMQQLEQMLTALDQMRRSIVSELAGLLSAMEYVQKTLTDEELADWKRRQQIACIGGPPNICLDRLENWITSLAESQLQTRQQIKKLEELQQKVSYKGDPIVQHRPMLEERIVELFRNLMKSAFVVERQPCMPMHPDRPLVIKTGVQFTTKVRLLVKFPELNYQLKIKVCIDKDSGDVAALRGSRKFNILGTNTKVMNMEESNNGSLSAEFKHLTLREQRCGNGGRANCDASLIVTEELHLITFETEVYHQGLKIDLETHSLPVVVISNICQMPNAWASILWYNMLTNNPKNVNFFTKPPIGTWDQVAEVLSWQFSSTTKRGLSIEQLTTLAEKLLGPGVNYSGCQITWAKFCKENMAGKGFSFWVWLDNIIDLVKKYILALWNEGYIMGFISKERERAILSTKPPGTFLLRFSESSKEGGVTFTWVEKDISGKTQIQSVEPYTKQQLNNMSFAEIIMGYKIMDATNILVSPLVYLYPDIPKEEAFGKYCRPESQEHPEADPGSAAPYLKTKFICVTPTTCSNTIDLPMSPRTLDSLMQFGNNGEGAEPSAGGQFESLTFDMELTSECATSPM

The target in this test is Signal transducer and activator of transcription 3 (Homo sapiens, UniProt P40763). The test can be described thus: Competitive binding affinity to Stat3 SH2 domain (unknown origin) using 5-FAM-GpYLPQTV-NH2 as probe assessed as phosphopetide complex formation after 30 mins by fluorescence polarization assay. The procedure, abridged:
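Fluorescence polarization. Recombinant STAT protein was incubated with the 5-FAM-GpYLPQTV-NH2 peptide probe and inhibitor for 30 min. Polarized fluorescence was plotted against inhibitor concentration, and IC50 was obtained by fitting a dose-response curve.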
A general note: Polarisation of emitted light reports the rotation of a fluorescent probe.
Consider `COC(=O)c1ccccc1CN(CC(=O)N(Cc1ccc(C2CCCCC2)cc1)c1ccc(C(=O)O)c(O)c1)S(=O)(=O)c1c(F)c(F)c(F)c(F)c1F`, for which the pIC50 is 4.76.

For the compound `CCOC(=O)c1ccc(CN(CC(=O)N(Cc2ccc(C3CCCCC3)cc2)c2ccc(C(=O)O)c(O)c2)S(=O)(=O)c2ccc(C)cc2)cc1`, the pIC50 is 5.12.

Regarding `O=C(O)c1ccc(N(Cc2ccc(C3CCCCC3)cc2)C(=O)CN(Cc2ccccc2Cl)S(=O)(=O)c2c(F)c(F)c(F)c(F)c2F)cc1O`, the pIC50 is 4.96.

Regarding `O=C(O)c1ccc(N(Cc2ccc(C3CCCCC3)cc2)C(=O)CN(Cc2ccc(OC(F)(F)F)cc2)S(=O)(=O)c2c(F)c(F)c(F)c(F)c2F)cc1O`, the pIC50 was 4.67.

For `Cc1ccc(S(=O)(=O)N(CC(=O)N(Cc2ccc(C3CCCCC3)cc2)c2ccc(C(=O)O)c(O)c2)Cc2cccc(C)c2)cc1`, the pIC50 is 5.28.

Consider `Cc1ccc(S(=O)(=O)N(CC(=O)N(Cc2ccc(C3CCCCC3)cc2)c2ccc(C(=O)O)c(O)c2)Cc2ccc(F)cc2)cc1`, for which the pIC50 is 5.12.

In the case of `N#Cc1ccccc1CN(CC(=O)N(Cc1ccc(C2CCCCC2)cc1)c1ccc(C(=O)O)c(O)c1)S(=O)(=O)c1c(F)c(F)c(F)c(F)c1F`, the pIC50 was 4.94.

As to `Cc1ccc(S(=O)(=O)N(CC(=O)N(Cc2ccc(C3CCCCC3)cc2)c2ccc(C(=O)O)c(O)c2)Cc2ccncc2)cc1`, the pIC50 is 4.33.

Turning to `Cc1ccc(S(=O)(=O)N(CC(=O)N(Cc2ccc(C3CCCCC3)cc2)c2ccc(C(=O)O)c(O)c2)Cc2ccc3ccccc3c2)cc1`, the negative logarithm of the IC50 (pIC50) was 5.30.

As for `Cc1ccc(S(=O)(=O)N(CC(=O)N(Cc2ccc(C3CCCCC3)cc2)c2ccc(C(=O)O)c(O)c2)Cc2ccccn2)cc1`, the pIC50 was 4.34.

On to `C=CCN(CC(=O)N(Cc1ccc(C2CCCCC2)cc1)c1ccc(C(=O)O)c(O)c1)S(=O)(=O)c1ccc(C)cc1`, for which the pIC50 was under 4.30.

As to `Cc1ccc(S(=O)(=O)N(CC(=O)N(Cc2ccc(C3CCCCC3)cc2)c2ccc(C(=O)O)c(O)c2)Cc2ccc(SC(F)(F)F)cc2)cc1`, the pIC50 is 5.02.

For the compound `Cc1ccc(S(=O)(=O)N(CC(=O)N(Cc2ccc(C3CCCCC3)cc2)c2ccc(C(=O)O)c(O)c2)Cc2cccc(N)c2)cc1`, the pIC50 was 4.91.

Turning to `Cc1ccc(S(=O)(=O)N(CC(=O)N(Cc2ccc(C3CCCCC3)cc2)c2ccc(C(=O)O)c(O)c2)CC(C)C)cc1`, the negative logarithm of the IC50 (pIC50) is 4.77.

With `Cc1ccc(S(=O)(=O)N(CC(=O)N(Cc2ccc(C3CCCCC3)cc2)c2ccc(C(=O)O)c(O)c2)Cc2cc(F)c(F)c(F)c2F)cc1`, the negative logarithm of the IC50 (pIC50) was 4.65.

Turning to `Cc1ccc(S(=O)(=O)N(CC(=O)N(Cc2ccc(C3CCCCC3)cc2)c2ccc(C(=O)O)c(O)c2)Cc2ccccc2N)cc1`, the pIC50 is 4.62.

As to `N#Cc1cccc(CN(CC(=O)N(Cc2ccc(C3CCCCC3)cc2)c2ccc(C(=O)O)c(O)c2)S(=O)(=O)c2c(F)c(F)c(F)c(F)c2F)c1`, the negative-log IC50 (pIC50) is 4.70.

Consider `Cc1ccc(S(=O)(=O)N(CC(=O)N(Cc2ccc(C3CCCCC3)cc2)c2ccc(C(=O)O)c(O)c2)Cc2ccc(N)cc2)cc1`, for which the negative logarithm of the IC50 (pIC50) is 4.68.

Take `Cc1ccc(S(=O)(=O)N(CC(=O)N(Cc2ccc(C3CCCCC3)cc2)c2ccc(C(=O)O)c(O)c2)Cc2c(F)c(F)cc(F)c2F)cc1`: the negative-log IC50 (pIC50) is 4.64.

Take `Cc1ccc(S(=O)(=O)N(CC(=O)N(Cc2ccc(C3CCCCC3)cc2)c2ccc(C(=O)O)c(O)c2)Cc2ccccc2F)cc1`: the negative-log IC50 (pIC50) was 4.97.

For `Cc1ccc(S(=O)(=O)N(CC(=O)N(Cc2ccc(C3CCCCC3)cc2)c2ccc(C(=O)O)c(O)c2)Cc2cccc(C#N)c2)cc1`, the pIC50 is 4.91.

As for `Cc1ccc(S(=O)(=O)N(CC(=O)N(Cc2ccc(C3CCCCC3)cc2)c2ccc(C(=O)O)c(O)c2)Cc2ccccc2OC(F)(F)F)cc1`, the negative-log IC50 (pIC50) is 5.14.

For the compound `O=C(O)c1ccc(N(Cc2ccc(C3CCCCC3)cc2)C(=O)CN(Cc2ccc(Cl)cc2)S(=O)(=O)c2c(F)c(F)c(F)c(F)c2F)cc1O`, the negative-log IC50 (pIC50) was 4.86.

For the compound `CC(C)(C)OC(=O)N(CC(=O)N(Cc1ccc(C2CCCCC2)cc1)c1ccc(C(=O)O)c(O)c1)S(=O)(=O)c1c(F)c(F)c(F)c(F)c1F`, the negative-log IC50 (pIC50) was 4.56.

For `O=C(O)c1ccc(N(Cc2ccc(C3CCCCC3)cc2)C(=O)CNS(=O)(=O)c2c(F)c(F)c(F)c(F)c2F)cc1O`, the pIC50 is 4.49.

Regarding `O=C(O)c1ccc(N(Cc2ccc(C3CCCCC3)cc2)C(=O)CN(Cc2ccccc2F)S(=O)(=O)c2c(F)c(F)c(F)c(F)c2F)cc1O`, the pIC50 was 4.55.

As to `COC(=O)c1ccc(CN(CC(=O)N(Cc2ccc(C3CCCCC3)cc2)c2ccc(C(=O)O)c(O)c2)S(=O)(=O)c2ccc(C)cc2)cc1`, the pIC50 was 4.94.

In the case of `Cc1ccc(S(=O)(=O)N(CC(=O)N(Cc2ccc(C3CCCCC3)cc2)c2ccc(C(=O)O)c(O)c2)Cc2ccc(F)cc2C(F)(F)F)cc1`, the pIC50 was 4.96.

Turning to `Cc1ccc(S(=O)(=O)N(CC(=O)N(Cc2ccc(C3CCCCC3)cc2)c2ccc(C(=O)O)c(O)c2)Cc2ccccc2)cc1`, the pIC50 was 4.84.

Consider `Cc1ccc(S(=O)(=O)N(CC(=O)N(Cc2ccc(C3CCCCC3)cc2)c2ccc(C(=O)O)c(O)c2)Cc2ccccc2Cl)cc1`, for which the pIC50 is 4.80.

For `Cc1ccc(S(=O)(=O)N(CC(=O)N(Cc2ccc(C3CCCCC3)cc2)c2ccc(C(=O)O)c(O)c2)Cc2cccc(Cl)c2)cc1`, the pIC50 was 5.22.

On to `Cc1ccc(S(=O)(=O)N(CC(=O)N(Cc2ccc(C3CCCCC3)cc2)c2ccc(C(=O)O)c(O)c2)Cc2ccc(OC(F)(F)F)cc2)cc1`, for which the pIC50 is 4.93.

`CCCN(CC(=O)N(Cc1ccc(C2CCCCC2)cc1)c1ccc(C(=O)O)c(O)c1)S(=O)(=O)c1ccc(C)cc1`: the pIC50 was 4.75.

For `O=C(O)c1ccc(N(Cc2ccc(C3CCCCC3)cc2)C(=O)CN(Cc2ccc(F)cc2)S(=O)(=O)c2c(F)c(F)c(F)c(F)c2F)cc1O`, the negative-log IC50 (pIC50) is 4.75.

As for `O=C(O)c1ccc(N(Cc2ccc(C3CCCCC3)cc2)C(=O)CN(Cc2ccccc2OC(F)(F)F)S(=O)(=O)c2c(F)c(F)c(F)c(F)c2F)cc1O`, the pIC50 is 4.99.

`Cc1ccc(S(=O)(=O)N(CC(=O)N(Cc2ccc(C3CCCCC3)cc2)c2ccc(C(=O)O)c(O)c2)Cc2cccc(F)c2)cc1`: the pIC50 was 5.05.

For the compound `Cc1ccc(S(=O)(=O)N(CC(=O)N(Cc2ccc(C3CCCCC3)cc2)c2ccc(C(=O)O)c(O)c2)Cc2cccc([N+](=O)[O-])c2)cc1`, the pIC50 was 5.30.

For `O=C(O)c1ccc(N(Cc2ccc(C3CCCCC3)cc2)C(=O)CN(Cc2cccc(OC(F)(F)F)c2)S(=O)(=O)c2c(F)c(F)c(F)c(F)c2F)cc1O`, the pIC50 was 4.75.

With `Cc1ccc(S(=O)(=O)N(CC(=O)N(Cc2ccc(C3CCCCC3)cc2)c2ccc(C(=O)O)c(O)c2)Cc2ccccc2C#N)cc1`, the pIC50 was 4.65.

`Cc1ccc(S(=O)(=O)N(CC(=O)N(Cc2ccc(C3CCCCC3)cc2)c2ccc(C(=O)O)c(O)c2)Cc2c(F)cc(F)c(F)c2F)cc1`: the negative-log IC50 (pIC50) was 4.81.

`Cc1ccc(S(=O)(=O)N(CC(=O)N(Cc2ccc(C3CCCCC3)cc2)c2ccc(C(=O)O)c(O)c2)Cc2ccc(Cl)cc2)cc1`: the pIC50 was 5.21.

For the compound `O=C(O)c1ccc(N(Cc2ccc(C3CCCCC3)cc2)C(=O)CN(Cc2cccc(F)c2)S(=O)(=O)c2c(F)c(F)c(F)c(F)c2F)cc1O`, the pIC50 was 4.75.

In the case of `O=C(O)c1ccc(N(Cc2ccc(C3CCCCC3)cc2)C(=O)CN(Cc2cc(F)c(F)c(F)c2F)S(=O)(=O)c2c(F)c(F)c(F)c(F)c2F)cc1O`, the pIC50 was 4.91.

As for `Cc1ccc(S(=O)(=O)N(CC(=O)N(Cc2ccc(C3CCCCC3)cc2)c2ccc(C(=O)O)c(O)c2)Cc2cccc(OC(F)(F)F)c2)cc1`, the pIC50 was 5.10.

Take `Cc1ccc(CN(CC(=O)N(Cc2ccc(C3CCCCC3)cc2)c2ccc(C(=O)O)c(O)c2)S(=O)(=O)c2c(F)c(F)c(F)c(F)c2F)cc1`: the negative-log IC50 (pIC50) was 4.84.

With `O=C(O)c1ccc(N(Cc2ccc(C3CCCCC3)cc2)C(=O)CN(Cc2cccc(Cl)c2)S(=O)(=O)c2c(F)c(F)c(F)c(F)c2F)cc1O`, the negative logarithm of the IC50 (pIC50) is 4.74.

As to `Cc1cccc(CN(CC(=O)N(Cc2ccc(C3CCCCC3)cc2)c2ccc(C(=O)O)c(O)c2)S(=O)(=O)c2c(F)c(F)c(F)c(F)c2F)c1`, the negative-log IC50 (pIC50) is 4.84.

Regarding `Cc1ccc(S(=O)(=O)N(CC(=O)N(Cc2ccc(C3CCCCC3)cc2)c2ccc(C(=O)O)c(O)c2)Cc2cccnc2)cc1`, the negative logarithm of the IC50 (pIC50) was under 4.30.

With `O=C(O)c1ccc(N(Cc2ccc(C3CCCCC3)cc2)C(=O)CN(Cc2c(F)cc(F)c(F)c2F)S(=O)(=O)c2c(F)c(F)c(F)c(F)c2F)cc1O`, the negative-log IC50 (pIC50) is 4.75.

With `COC(=O)c1cccc(CN(CC(=O)N(Cc2ccc(C3CCCCC3)cc2)c2ccc(C(=O)O)c(O)c2)S(=O)(=O)c2c(F)c(F)c(F)c(F)c2F)c1`, the negative logarithm of the IC50 (pIC50) is 4.51.

With `O=C(O)c1ccc(N(Cc2ccc(C3CCCCC3)cc2)C(=O)CN(Cc2c(F)c(F)cc(F)c2F)S(=O)(=O)c2c(F)c(F)c(F)c(F)c2F)cc1O`, the pIC50 is 4.78.

For `COC(=O)c1cccc(CN(CC(=O)N(Cc2ccc(C3CCCCC3)cc2)c2ccc(C(=O)O)c(O)c2)S(=O)(=O)c2ccc(C)cc2)c1`, the pIC50 was 4.74.

For `O=C(O)c1ccc(N(Cc2ccc(C3CCCCC3)cc2)C(=O)CN(Cc2ccc3ccccc3c2)S(=O)(=O)c2c(F)c(F)c(F)c(F)c2F)cc1O`, the pIC50 was 4.66.

Turning to `Cc1ccc(S(=O)(=O)N(CC(=O)N(Cc2ccc(C3CCCCC3)cc2)c2ccc(C(=O)O)c(O)c2)Cc2ccc([N+](=O)[O-])cc2)cc1`, the pIC50 is 4.96.

Consider `O=C(O)c1ccc(N(Cc2ccc(C3CCCCC3)cc2)C(=O)CN(Cc2ccccc2)S(=O)(=O)c2c(F)c(F)c(F)c(F)c2F)cc1O`, for which the pIC50 was 4.84.

For `Cc1ccc(S(=O)(=O)N(CC(=O)N(Cc2ccc(C3CCCCC3)cc2)c2ccc(C(=O)O)c(O)c2)Cc2ccc(C#N)cc2)cc1`, the pIC50 is 5.07.

As for `Cc1ccc(S(=O)(=O)N(CC(=O)N(Cc2ccc(C3CCCCC3)cc2)c2ccc(C(=O)O)c(O)c2)Cc2ccccc2[N+](=O)[O-])cc1`, the pIC50 was 5.00.

`Cc1ccc(S(=O)(=O)N(CC(N)=O)CC(=O)N(Cc2ccc(C3CCCCC3)cc2)c2ccc(C(=O)O)c(O)c2)cc1`: the pIC50 is under 4.30.

For `N#Cc1ccc(CN(CC(=O)N(Cc2ccc(C3CCCCC3)cc2)c2ccc(C(=O)O)c(O)c2)S(=O)(=O)c2c(F)c(F)c(F)c(F)c2F)cc1`, the pIC50 is 5.03.
